Results as given in ChEMBL document CHEMBL4028903 (J Med Chem, 2017).
Activity calls are given as the source filed them. No cut-off for these calls is given here.

Experiments:
[1] = Cmax in Sprague-Dawley rat at 0.03 mg/kg, po qd administered via gavage measured on day 11 by LC-MS/MS analysis; format: ADME, organism-based; parameters: dose 0.03 mg/kg, route oral; settings: in vivo
[2] = Drug uptake in Sprague-Dawley rat plasma at 0.01 mg/kg, po qd administered via gavage measured 7 hrs post last dose on day 14 by LC-MS/MS analysis; format: ADME, organism-based
[3] = Protein binding in mouse plasma at 5 mg/kg, iv or 10 mg/kg, po administered via gavage by LC-MS/MS analysis; format: ADME, organism-based; settings: read-out: PPB
Rattus norvegicus [4] = assay: Dose normalized AUC (0 to 24 hrs) in Sprague-Dawley rat at 1 mg/kg, po qd administered via gavage measured on day 11 by LC-MS/MS analysis; format: ADME, organism-based; settings: in vivo
[5] = Volume of distribution at steady state in mouse at 5 mg/kg, iv or 10 mg/kg, po administered via gavage by LC-MS/MS analysis; format: ADME, organism-based; settings: in vivo, read-out: Vdss
In short: (§1)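 IV dosing used a solution in 75% PEG300:25% D5W for mouse and rat, and a solution in 20% PEG300, 5% solutol, 75% carbonate buffer pH 8 for dog. PO dosing used a suspension in 0.5% methylcellulose, 0.5% Tween80, 99% water for all three species.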

Canis familiaris = assay: Drug metabolism in dog assessed as glycine conjugated metabolite formation at 0.5 mg/kg, iv or 2 mg/kg, po administered via gavage by LC-MS/MS analysis; format: ADME, organism-based, Canis lupus familiaris; settings: in vivo
In short: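 Plasma samples were taken from the dog PK studies. The IV solution was 20% PEG300, 5% solutol and 75% carbonate buffer pH = 8. The PO suspension was 0.5% methylcellulose, 0.5% Tween80 and 99% water. Samples were screened for taurine- and glycine-conjugated metabolites and for the acylglucuronide.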

[6] = Cmax in mouse at 10 mg/kg, po administered via gavage by LC-MS/MS analysis; format: ADME, organism-based; parameters: dose 10 mg/kg, route oral; settings: in vivo
In short: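 Single oral dose given as a suspension in 0.5% methylcellulose, 0.5% Tween80 and 99% water. Doses were 10 mg/kg in mouse, 1 mg/kg in rat and 2 mg/kg in dog.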

Rattus norvegicus [7] = assay: In vivo agonist activity at FXR in po dosed Sprague-Dawley rat assessed as induction of FGF15 protein level in plasma administered once daily for 14 days measured 24 hrs post last dose on day 14; format: functional, organism-based
[8] = Oral bioavailability in mouse at 10 mg/kg administered via gavage by LC-MS/MS analysis; format: ADME, organism-based; settings: in vivo; in short: as §1
[9] = AUC (0 to 24 hrs) in Sprague-Dawley rat at 0.1 mg/kg, po qd administered via gavage measured on day 11 by LC-MS/MS analysis; format: ADME, organism-based; parameters: time < 24 hr, dose 0.1 mg/kg, route oral; settings: in vivo
[10] = Volume of distribution at steady state in rat at 3 mg/kg, iv or 1 mg/kg, po administered via gavage by LC-MS/MS analysis; format: ADME, organism-based; settings: in vivo, read-out: Vdss; in short: as §1
Rattus norvegicus [11] = assay: In vivo agonist activity at FXR in po dosed Sprague-Dawley rat assessed as induction of BSEP mRNA level in liver administered as single dose after 7 hrs post dose by qPCR analysis; format: functional, organism-based
[12] = Cmax in Sprague-Dawley rat at 1 mg/kg, po qd administered via gavage measured on day 1 by LC-MS/MS analysis; format: ADME, organism-based; parameters: dose 1 mg/kg, route oral; settings: in vivo
Rattus norvegicus [13] = assay: In vivo agonist activity at FXR in po dosed Sprague-Dawley rat assessed as reduction in serum triglyceride level administered once daily for 14 days measured 24 hrs post last dose; format: functional, organism-based
Rattus norvegicus [14] = assay: Dose normalized AUC (0 to 24 hrs) in Sprague-Dawley rat at 0.01 mg/kg, po qd administered via gavage measured on day 1 by LC-MS/MS analysis; format: ADME, organism-based; settings: in vivo
[15] = Drug uptake in Sprague-Dawley rat plasma at 1 mg/kg, po qd administered via gavage measured 1 hr post last dose on day 14 by LC-MS/MS analysis; format: ADME, organism-based
Rattus norvegicus [16] = assay: In vivo agonist activity at FXR in Sprague-Dawley rat assessed as induction of SHP mRNA level in ileum at 0.01 mg/kg, po qd for 14 days measured 7 hrs post last dose on day 14 by qPCR analysis; format: functional, organism-based
[17] = Drug uptake in Sprague-Dawley rat plasma at 0.03 mg/kg, po qd administered via gavage measured 7 hrs post last dose on day 14 by LC-MS/MS analysis; format: ADME, organism-based
[18] = Clearance in mouse at 5 mg/kg, iv by LC-MS/MS analysis; format: ADME, organism-based; settings: in vivo
In short: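 Single IV dose given as a solution. Mouse received 5 mg/kg in 75% PEG300:25% D5W. Dog received 0.5 mg/kg in 20% PEG300, 5% solutol and 75% carbonate buffer pH = 8.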

[19] = biological target: T1, G-protein coupled bile acid receptor 1 (Mus musculus, UniProt Q80SS6); assay: Agonist activity at mouse TGR5
T1 sequence (Q80SS6 whole entry): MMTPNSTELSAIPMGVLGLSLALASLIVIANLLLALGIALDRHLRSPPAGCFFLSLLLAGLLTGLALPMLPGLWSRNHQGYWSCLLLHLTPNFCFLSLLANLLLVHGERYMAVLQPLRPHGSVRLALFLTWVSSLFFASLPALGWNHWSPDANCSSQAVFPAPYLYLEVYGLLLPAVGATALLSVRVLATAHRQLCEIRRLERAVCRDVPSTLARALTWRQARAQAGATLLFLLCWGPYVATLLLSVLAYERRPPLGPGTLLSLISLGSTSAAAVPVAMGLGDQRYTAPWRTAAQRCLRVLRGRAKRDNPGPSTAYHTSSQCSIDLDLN

[20] = Cmax in Sprague-Dawley rat at 3 mg/kg, po qd administered via gavage measured on day 1 by LC-MS/MS analysis; format: ADME, organism-based; parameters: dose 3 mg/kg, route oral; settings: in vivo
[21] = Cmax in Sprague-Dawley rat at 0.01 mg/kg, po qd administered via gavage measured on day 11 by LC-MS/MS analysis; format: ADME, organism-based; parameters: dose 0.01 mg/kg, route oral; settings: in vivo
[22] = Volume of distribution at steady state in rat at 3 mg/kg, iv by LC-MS/MS analysis; format: ADME, organism-based; settings: in vivo, read-out: Vdss
In short: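 Rats were dosed IV as a solution in 75% PEG300:25% D5W, or orally as a suspension in 0.5% methylcellulose, 0.5% Tween80 and 99% water.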

Rattus norvegicus [23] = assay: In vivo agonist activity at FXR in po dosed Sprague-Dawley rat assessed as downregulation of CYP8B1 mRNA level in liver administered once daily for 14 days measured 7 hrs post last dose on day 14 by qPCR analysis; format: functional
[24] = Drug uptake in Sprague-Dawley rat liver at 0.01 mg/kg, po qd administered via gavage measured 1 hr post last dose on day 14 by LC-MS/MS analysis; format: ADME, organism-based; settings: read-out: Drug uptake
In short: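 Drug concentration in liver was quantified from tissue homogenates, so these are total levels. Unbound liver concentration was not determined.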

[25] = Cmax in Sprague-Dawley rat at 1 mg/kg, po qd administered via gavage measured on day 11 by LC-MS/MS analysis; format: ADME, organism-based; parameters: dose 1 mg/kg, route oral; settings: in vivo
[26] = Protein binding in rat plasma at 0.01 to 0.05 mg/kg, po qd administered via gavage by LC-MS/MS analysis; format: ADME, organism-based; settings: read-out: PPB
Rattus norvegicus [27] = assay: In vivo agonist activity at FXR in po dosed Sprague-Dawley rat assessed as induction of FGF15 protein level in plasma administered once daily for 14 days measured 7 hrs post last dose on day 14; format: functional, organism-based

SMILES: O=C(O)c1cc(F)c2nc(N3C4CCC3CC(OCc3c(-c5ccccc5OC(F)(F)F)noc3C3CC3)C4)sc2c1 (stereo not drawn)
- Cmax [1]: 1.9 nM
- concentration at 7 h [2]: 0.31 nM
- fraction unbound [3]: 0.001
- AUC/dose (Rattus norvegicus [4]): 562 nM·h
- Vd [5]: 0.7 L/kg
- Drug metabolism (Canis familiaris): Metabolite_Notdetected
- Cmax [6]: 1190 nM
- Activity (Rattus norvegicus [7]): inactive
- bioavailability [8]: 9.2%
- AUC at 24 h [9]: 0.08 µM·h
- Vd [10]: 0.72 L/kg
- Activity (Rattus norvegicus [11]): Dose-dependent effect
- Cmax [12]: 39.3 nM
- Activity (Rattus norvegicus [13]): Dose-dependent effect
- AUC/dose (Rattus norvegicus [14]): 443 nM·h
- concentration at 1 h [15]: 16.4 nM
- Activity (Rattus norvegicus [16]): Active
- concentration at 7 h [17]: 1.16 nM
- clearance [18]: 5.3 mL/min/kg
- EC50 [19]: > 10 µM
- Cmax [20]: 172 nM
- Cmax [21]: 0.79 nM
- Vd [22]: 0.72 L/kg
- ED50 (Rattus norvegicus [23]): 0.01 mg/kg
- concentration at 1 h [24]: 8.35 nM
- Cmax [25]: 43.1 nM
- fraction unbound [26]: 0.001
- Activity (Rattus norvegicus [27]): Dose-dependent effect
